biological target: T1, Aromatase (Homo sapiens, UniProt P11511); test: Inhibition of human aromatase using androstenedione as substrate assessed as remaining estrone level at 10 uM after 30 mins by LC-MS/MS analysis relative to control; conditions: 0.5 h, read-out: Activity
T1 sequence (P11511 whole entry): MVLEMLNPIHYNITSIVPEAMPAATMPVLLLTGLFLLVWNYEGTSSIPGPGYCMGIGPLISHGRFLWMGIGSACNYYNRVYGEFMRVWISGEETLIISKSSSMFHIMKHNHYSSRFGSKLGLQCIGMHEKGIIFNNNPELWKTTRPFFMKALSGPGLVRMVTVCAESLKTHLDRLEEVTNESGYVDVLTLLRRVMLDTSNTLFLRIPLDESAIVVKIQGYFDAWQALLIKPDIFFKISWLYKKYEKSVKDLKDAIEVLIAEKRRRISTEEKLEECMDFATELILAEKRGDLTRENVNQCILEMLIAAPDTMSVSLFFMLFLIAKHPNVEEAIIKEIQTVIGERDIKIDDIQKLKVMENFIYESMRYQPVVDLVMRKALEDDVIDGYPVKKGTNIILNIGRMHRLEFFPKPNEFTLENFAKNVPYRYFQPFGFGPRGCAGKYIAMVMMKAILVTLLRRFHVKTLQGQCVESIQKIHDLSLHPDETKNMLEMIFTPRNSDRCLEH
Method in brief: (§1)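 cDNA-expressed human CYP19A1 supersomes at 0.05 mg/mL, with 1 µM androstenedione, 3.3 mM MgCl2 and an NADPH-generating system (glucose-6-phosphate, β-NADP+, glucose-6-phosphate dehydrogenase) in 0.1 M potassium phosphate, pH 7.4. Incubated 30 min at 37 °C, stopped with ethyl acetate plus cortisone internal standard, then liquid–liquid extraction. Estrone quantified by LC–MS/MS as % of control. Single concentration, mean of duplicates.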

Point of comparison: `O=C1c2ccc(O)cc2O[C@H](c2ccc(O)cc2)[C@H]1O` [GARBANZOL], activity at 10 µM 99.3%. Against it:
- O=Cc1ccc(O)cc1O — lower, 91.7%
- O=C1c2ccc(O)cc2O[C@H](c2ccc(O)c(O)c2)[C@H]1O (relative stereo) [FUSTIN] — higher, 110%
- O=C(O)c1ccc(O)cc1O [2,4-DIHYDROXYBENZOIC ACID] — lower, 93.9%
- O=C1c2c(O)cc(O)cc2O[C@H](c2ccc(O)c(O)c2)[C@H]1O [(+)-TAXIFOLIN] — lower, 90.7%
- O=C(/C=C/c1ccc(O)c(O)c1)c1ccc(O)cc1O [BUTEIN] — lower, 87.5%
- O=c1c(O)c(-c2ccc(O)c(O)c2)oc2cc(O)ccc12 [FISETIN] — higher, 117%
- C[C@]12CCC(=O)C(O)=C1CC[C@@H]1[C@@H]2CC[C@]2(C)C(=O)CC[C@@H]12 [FORMESTANE] — lower, 5.1%
- O=C(O)c1cc(O)c(O)c(O)c1 [GALLIC ACID] — higher, 112%
- O=C(O)c1ccc(O)cc1 [PARABEN] — lower, 91.8%
- O=C(O)c1ccc(O)c(O)c1 [PROTOCATECHUIC ACID] — lower, 83.5%
- O=c1c(O)c(-c2ccc(O)c(O)c2)oc2cc(O)cc(O)c12 [QUERCETIN] — lower, 96%
- O=c1c(O)c(-c2ccc(O)cc2)oc2cc(O)ccc12 [RESOKAEMPFEROL] — higher, 102%
- Oc1cccc(O)c1 [RESORCINOL] — lower, 91.8%
- O=C1/C(=C/c2ccc(O)c(O)c2)Oc2cc(O)ccc21 [SULFURETIN] — lower, 99%

biological target: T1, Aromatase; test: Inhibition of human aromatase using androstenedione as substrate assessed as estrone formation at 10 uM after 30 mins by LC-MS/MS analysis; conditions: not given; method in brief: as §1

With `C[C@]12CCC(=O)C(O)=C1CC[C@@H]1[C@@H]2CC[C@]2(C)C(=O)CC[C@@H]12` [FORMESTANE] the IC50 was 470 nM.

same assay, conditions: human, 0.5 h, 10 µM

`C[C@]12CCC(=O)C(O)=C1CC[C@@H]1[C@@H]2CC[C@]2(C)C(=O)CC[C@@H]12` [FORMESTANE] was tested, and the “inhibition (INH)” value was “Dose-dependent effect”.
